ChEMBL document CHEMBL1811806, “Synthesis and biological evaluation of 4β-acrylamidopodophyllotoxin congeners as DNA damaging agents” (2011)
Active and inactive are the calls of the source. No cut-off for these calls is given here.

Key:
MCF7 [1] = assay: Cytotoxicity against human MCF7 cells after 48 hrs by sulforhodamine B assay; format: functional; details: MCF7, 48 h
Summary of the method: (§1)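 SRB growth assay, 48 h continuous exposure. Cells grown in DMEM with 10% FBS and 2 mM L-glutamine, plated at densities set by doubling time, preincubated 24 h at 37 °C, 5% CO2. Four concentrations (0.1, 1, 10, 100 µM) in triplicate wells. TCA fixation, 0.4% SRB staining, absorbance at 540 nm against 690 nm reference. GI50 from time-zero-corrected growth; repeated three times.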

[2] = Cytotoxicity against human Gurav cells after 48 hrs by sulforhodamine B assay; format: functional; summary of the method: as §1
[3] = Cytotoxicity against human DWD cells after 48 hrs by sulforhodamine B assay; format: functional; summary of the method: as §1
A549 = assay: Cytotoxicity against human A549 cells after 48 hrs by sulforhodamine B assay; format: functional; details: A549, 48 h; summary of the method: as §1
HOP-62 = assay: Cytotoxicity against human HOP62 cells after 48 hrs by sulforhodamine B assay; format: functional; details: HOP-62, 48 h; summary of the method: as §1
A2780 = assay: Cytotoxicity against human A2780 cells after 48 hrs by sulforhodamine B assay; format: functional; details: A2780, 48 h; summary of the method: as §1
ZR-75-1 = assay: Cytotoxicity against human ZR-75-1 cells after 48 hrs by sulforhodamine B assay; format: functional; details: ZR-75-1, 48 h; summary of the method: as §1
COLO 205 = assay: Cytotoxicity against human COLO205 cells after 48 hrs by sulforhodamine B assay; format: functional; details: COLO 205, 48 h; summary of the method: as §1
MCF7 [4] = assay: Cytotoxicity against human MCF7 cells at 2 to 4 uM after 24 hrs by MTT assay; format: functional, cell-based
Summary of the method: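 MCF-7 cells in DMEM with 10% fetal calf serum and penicillin/streptomycin, seeded at 10,000 cells/well and incubated overnight. Treated at 2 and 4 µM for 24 h, then medium replaced with MTT and incubated 2 h at 37 °C. Formazan dissolved in extraction buffer and read at 570 nm.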

MCF7 [5] = assay: Cell cycle arrest in human MCF7 cells assessed as accumulation at GO phase at 2 uM after 24 hrs by propidium iodide staining based flow cytometry (reference value: 6.09%); format: functional
MCF7 [6] = assay: Cell cycle arrest in human MCF7 cells assessed as accumulation at G1 phase at 2 uM after 24 hrs by propidium iodide staining based flow cytometry (reference value: 60.5%); format: functional
MCF7 [7] = assay: Cell cycle arrest in human MCF7 cells assessed as accumulation at S phase at 2 uM after 24 hrs by propidium iodide staining based flow cytometry (reference value: 6.99%); format: functional
MCF7 [8] = assay: Cell cycle arrest in human MCF7 cells assessed as accumulation at G2/M phase at 2 uM after 24 hrs by propidium iodide staining based flow cytometry (reference value: 26.42%); format: functional
MCF7 [9] = assay: Induction of apoptosis in human MCF7 cells assessed as double-strand DNA breaks at 2 uM after 24 hrs measured as phosphorylation at ser-139 on H2AX protein by immunostaining relative to control; format: functional
Summary of the method: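 MCF-7 cells on coverslips treated 24 h at 2 µM, fixed in 4% paraformaldehyde for 20 min at room temperature, blocked with 1% BSA for 60 min. Anti-γ-H2AX (Ser139) antibody at 1:100 for 2 h at room temperature, then FITC-conjugated anti-rabbit secondary for 1 h. Foci-positive cells scored as percentage against DMSO control.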

MCF7 [10] = assay: Induction of apoptosis in human MCF7 cells assessed as single-strand DNA break at 2 uM after 24 hrs by comet assay relative to control; format: functional
Summary of the method: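 Alkaline comet assay in MCF-7 cells after 24 h at 2 µM. Electrophoresis 20 min at 40 V in 0.5% TBE pH 8, SYBR Green I stain, fluorescence microscopy; percentage of cells with tails scored.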

Row | Compound | GI50 (MCF7 [1]) [nM] | GI50 [2] [nM] | GI50 [3] [nM] | GI50 (A549) [nM] | GI50 (HOP-62) [nM] | GI50 (A2780) [nM] | GI50 (ZR-75-1) [nM] | GI50 (COLO 205) [nM] | Activity (MCF7 [4]) | Activity (MCF7 [5]) [%] | Activity (MCF7 [6]) [%] | Activity (MCF7 [7]) [%] | Activity (MCF7 [8]) [%] | Activity (MCF7 [9]) | Activity (MCF7 [10]) [%]
1 | COc1cc(/C(=C\c2cccc([N+](=O)[O-])c2)C(=O)N[C@@H]2c3cc4c(cc3[C@@H](c3cc(OC)c(OC)c(OC)c3)[C@H]3C(=O)OC[C@@H]32)OCO4)cc(OC)c1OC | 2700 | 2100 | < 100 | 2400 | 170 | 2500 |  |  |  |  |  |  |  |  | 
2 | COc1cccc2c1C(=O)c1c(O)c3c(c(O)c1C2=O)C[C@@](O)(C(=O)CO)C[C@@H]3O[C@H]1C[C@H](N)[C@H](O)[C@H](C)O1 [DOXORUBICIN] | 130 | < 100 | < 100 | < 100 | 150 | < 100 | 110 | < 100 |  |  |  |  |  |  | 
3 | COc1ccccc1/C=C(/C(=O)N[C@@H]1c2cc3c(cc2[C@@H](c2cc(OC)c(OC)c(OC)c2)[C@H]2C(=O)OC[C@@H]21)OCO3)c1ccccc1[N+](=O)[O-] |  |  |  |  |  |  |  |  | Active |  |  |  |  |  | 
4 | COc1ccc(/C=C\c2cc(OC)c(OC)c(OC)c2)cc1O [COMBRETASTATIN A4] |  |  |  |  |  |  |  |  |  | 5.07 | 2.49 | 8.03 | 84.41 | 50% | 
5 | COc1ccc(/C=C(/C(=O)N[C@@H]2c3cc4c(cc3[C@@H](c3cc(OC)c(OC)c(OC)c3)[C@H]3C(=O)OC[C@@H]32)OCO4)c2cc(OC)c(OC)c(OC)c2)cc1O |  |  |  | 2900 | 2900 |  |  |  |  |  |  |  |  |  | 
6 | COc1ccccc1/C(=C\c1ccc([N+](=O)[O-])cc1)C(=O)O |  |  |  |  |  |  |  |  | inactive | 3.07 | 66.28 | 10.53 | 20.12 | 30% | 20
7 | COc1cc(/C(=C\c2ccc(O)cc2)C(=O)N[C@@H]2c3cc4c(cc3[C@@H](c3cc(OC)c(OC)c(OC)c3)[C@H]3C(=O)OC[C@@H]32)OCO4)cc(OC)c1OC |  | 2700 | 2700 | 2300 | 2600 |  | 2700 |  |  |  |  |  |  |  | 
8 | COc1cccc(/C=C(/C(=O)N[C@@H]2c3cc4c(cc3[C@@H](c3cc(OC)c(OC)c(OC)c3)[C@H]3C(=O)OC[C@@H]32)OCO4)c2cc(OC)c(OC)c(OC)c2)c1 | < 100 | 2100 | 2200 | 2700 | 180 | < 100 | 180 |  | Active | 4.83 | 52.49 | 6.43 | 36.35 |  | 
9 | COc1ccc(/C=C(/C(=O)N[C@@H]2c3cc4c(cc3[C@@H](c3cc(OC)c(OC)c(OC)c3)[C@H]3C(=O)OC[C@@H]32)OCO4)c2cc(OC)c(OC)c(OC)c2)cc1 | 2900 | 2200 | 2300 |  |  | 2500 | 2900 | 170 |  |  |  |  |  |  | 
10 | COc1ccc(/C=C(/C(=O)N[C@@H]2c3cc4c(cc3[C@@H](c3cc(OC)c(OC)c(OC)c3)[C@H]3C(=O)OC[C@@H]32)OCO4)c2cc(OC)c(OC)c(OC)c2)cc1[N+](=O)[O-] |  | 2600 | 2900 |  | 2300 | 2500 | 2200 | 2700 |  |  |  |  |  |  | 
11 | COc1cc(/C(=C\c2ccc([N+](=O)[O-])cc2)C(=O)N[C@@H]2c3cc4c(cc3[C@@H](c3cc(OC)c(OC)c(OC)c3)[C@H]3C(=O)OC[C@@H]32)OCO4)cc(OC)c1OC |  | 2100 | 2400 |  | 2700 | 2600 | 2200 | 2100 |  |  |  |  |  |  | 
12 | COc1ccc(/C=C(/C(=O)N[C@@H]2c3cc4c(cc3[C@@H](c3cc(OC)c(OC)c(OC)c3)[C@H]3C(=O)OC[C@@H]32)OCO4)c2cc(OC)c(OC)c(OC)c2)cc1F | 2700 |  |  |  |  |  |  | 2400 |  |  |  |  |  |  | 
13 | COc1cc([C@@H]2c3cc4c(cc3[C@H](O)[C@H]3COC(=O)[C@H]23)OCO4)cc(OC)c1OC [PODOFILOX] |  |  |  |  |  |  |  |  | inactive | 5.9 | 2.38 | 5.13 | 86.59 | inactive | 
14 | COc1cc(/C(=C\c2ccc(O)c([N+](=O)[O-])c2)C(=O)N[C@@H]2c3cc4c(cc3[C@@H](c3cc(OC)c(OC)c(OC)c3)[C@H]3C(=O)OC[C@@H]32)OCO4)cc(OC)c1OC | 2700 | 190 | < 100 |  | 190 | 2200 | 180 | 2000 |  |  |  |  |  |  | 
15 | COc1ccc(/C=C(/C(=O)N[C@@H]2c3cc4c(cc3[C@@H](c3cc(OC)c(OC)c(OC)c3)[C@H]3C(=O)OC[C@@H]32)OCO4)c2cc(OC)c(OC)c(OC)c2)c(F)c1 | 2400 | 180 | 190 | 2100 | 170 | 2700 | 2500 |  |  |  |  |  |  |  | 
16 | COc1cc(/C=C(/C(=O)N[C@@H]2c3cc4c(cc3[C@@H](c3cc(OC)c(OC)c(OC)c3)[C@H]3C(=O)OC[C@@H]32)OCO4)c2cc(OC)c(OC)c(OC)c2)ccc1F |  | 2400 |  |  | 2500 |  | 2200 |  |  |  |  |  |  |  | 
17 | COc1ccccc1/C=C(/C(=O)N[C@@H]1c2cc3c(cc2[C@@H](c2cc(OC)c(OC)c(OC)c2)[C@H]2C(=O)OC[C@@H]21)OCO3)c1ccc([N+](=O)[O-])cc1 |  |  |  |  |  |  |  |  | Active |  |  |  |  |  | 
18 | COc1cc(/C=C(/C(=O)N[C@@H]2c3cc4c(cc3[C@@H](c3cc(OC)c(OC)c(OC)c3)[C@H]3C(=O)OC[C@@H]32)OCO4)c2cc(OC)c(OC)c(OC)c2)ccc1O |  |  |  | 2400 | 2500 |  | 2900 |  |  |  |  |  |  |  | 
19 | COc1cc([C@@H]2c3cc4c(cc3[C@@H](O[C@@H]3O[C@@H]5CO[C@@H](C)O[C@H]5[C@H](O)[C@H]3O)[C@H]3COC(=O)[C@H]23)OCO4)cc(OC)c1O [ETOPOSIDE] | 2100 | 500 | 600 | 3080 | 800 | 1300 | 200 | 130 | Active | 7.54 | 17.29 | 12.31 | 62.86 | 70% | 10
20 | COc1ccc(F)c(/C=C(/C(=O)N[C@@H]2c3cc4c(cc3[C@@H](c3cc(OC)c(OC)c(OC)c3)[C@H]3C(=O)OC[C@@H]32)OCO4)c2cc(OC)c(OC)c(OC)c2)c1 |  | 2500 |  |  |  |  | 2700 |  |  |  |  |  |  |  | 
